Laboratory results: ChEMBL document CHEMBL2016445, “Discovery of a novel class of potent and orally bioavailable sphingosine 1-phosphate receptor 1 antagonists” (J Med Chem, 2012)
pIC50: −log10 of the molar value. Blank lines part the entries; values can stand above or below the molecule they belong to.

Tests used:
[1] = target: T1, Sphingosine 1-phosphate receptor 1 (Homo sapiens, UniProt P21453); test: Antagonist activity at S1P1 receptor expressed in HEK293 cells assessed as inhibition of S1P-induced cAMP response after 90 mins by spectrophotometry; assay type: functional, cell-based
T1 sequence (P21453 whole entry): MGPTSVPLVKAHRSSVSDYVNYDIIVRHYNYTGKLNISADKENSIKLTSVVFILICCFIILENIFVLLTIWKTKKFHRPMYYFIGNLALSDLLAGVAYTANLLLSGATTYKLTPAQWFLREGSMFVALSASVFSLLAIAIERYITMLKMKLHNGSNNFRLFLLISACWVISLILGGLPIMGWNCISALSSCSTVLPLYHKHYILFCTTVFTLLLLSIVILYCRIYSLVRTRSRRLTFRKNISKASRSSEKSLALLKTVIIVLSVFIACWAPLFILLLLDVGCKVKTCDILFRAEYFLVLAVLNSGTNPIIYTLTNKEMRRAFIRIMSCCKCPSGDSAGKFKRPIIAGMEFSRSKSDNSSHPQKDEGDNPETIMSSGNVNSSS

[2] = Drug uptake in nu/nu homozygous mouse plasma at 100 mg/kg, po as a solution of 10% EtOH/40% PEG400/20% Captisol/water + 1:1 HCl after 4 hrs by HPLC/MS/MS analysis; assay type: ADME, organism-based; design: dose 100 mg/kg, route oral
Outline: (§1)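 Female Nu/Nu mice (~8 wk, 20-22 g) given a single 100 mpk oral dose at 10 mL/kg. Vehicles: 10% EtOH/45% or 40% PEG400/water + 1 molar equiv HCl, 10% EtOH/40% PEG400/20% Captisol + HCl, or 10% NMP/90% corn oil. Heparinized blood collected 1 and 4 h post-dose; plasma analysed by HPLC/MS/MS.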

[3] = Drug uptake in nu/nu homozygous mouse plasma at 100 mg/kg, po as a solution of 10% EtOH/40% PEG400/20% Captisol/water + 1:1 HCl after 1 hr by HPLC/MS/MS analysis; assay type: ADME, organism-based; design: dose 100 mg/kg, route oral; outline: as §1
[4] = target: Sphingosine 1-phosphate receptor 3 (Homo sapiens, UniProt Q99500); test: Antagonist activity at S1P3 receptor expressed in HEK293 cells assessed as inhibition of S1P-induced tango beta-arrestin recruitment preincubated for 30 mins prior S1P addition measured after 16 to 18 hrs by luciferase reporter gene assay; assay type: functional, cell-based
Chain of Sphingosine 1-phosphate receptor 3 (Q99500 whole entry): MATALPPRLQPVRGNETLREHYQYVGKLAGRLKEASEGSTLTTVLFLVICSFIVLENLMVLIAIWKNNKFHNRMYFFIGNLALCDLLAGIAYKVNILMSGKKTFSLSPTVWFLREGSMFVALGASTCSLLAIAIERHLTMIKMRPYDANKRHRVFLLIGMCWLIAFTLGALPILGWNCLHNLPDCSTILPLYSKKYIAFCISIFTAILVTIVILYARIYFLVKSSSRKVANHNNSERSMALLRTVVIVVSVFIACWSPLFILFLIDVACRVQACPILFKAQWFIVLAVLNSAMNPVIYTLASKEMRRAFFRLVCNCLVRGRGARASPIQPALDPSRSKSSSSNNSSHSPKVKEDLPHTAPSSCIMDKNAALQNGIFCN

[5] = Cmax in overnight fasted cynomolgus monkey at 3 mg/kg, po by HPLC/MS/MS analysis; assay type: ADME, organism-based, Macaca fascicularis; design: dose 3 mg/kg, route oral; details: in vivo
Outline: (§2)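 Male cynomolgus monkeys fasted overnight and fed again 4 h post-dose; groups of 3. Dosed 3 mpk intravenously and by oral gavage as a solution in EtOH/PEG400/water (5:45:50). K-EDTA blood taken pre-dose and at 0.08-48 h. Plasma assayed by HPLC/MS/MS; non-compartmental analysis.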

[6] = Oral bioavailability in overnight fasted CD Sprague-Dawley rat at 3 mg/kg by HPLC/MS/MS analysis; assay type: ADME, organism-based; details: in vivo
[7] = target: Sphingosine 1-phosphate receptor 2 (Homo sapiens, UniProt O95136); test: Antagonist activity at S1P2 receptor expressed in HEK293 cells assessed as inhibition of S1P-induced tango beta-arrestin recruitment preincubated for 30 mins prior S1P addition measured after 16 to 18 hrs by luciferase reporter gene assay; assay type: functional, cell-based
Chain of Sphingosine 1-phosphate receptor 2 (O95136 whole entry): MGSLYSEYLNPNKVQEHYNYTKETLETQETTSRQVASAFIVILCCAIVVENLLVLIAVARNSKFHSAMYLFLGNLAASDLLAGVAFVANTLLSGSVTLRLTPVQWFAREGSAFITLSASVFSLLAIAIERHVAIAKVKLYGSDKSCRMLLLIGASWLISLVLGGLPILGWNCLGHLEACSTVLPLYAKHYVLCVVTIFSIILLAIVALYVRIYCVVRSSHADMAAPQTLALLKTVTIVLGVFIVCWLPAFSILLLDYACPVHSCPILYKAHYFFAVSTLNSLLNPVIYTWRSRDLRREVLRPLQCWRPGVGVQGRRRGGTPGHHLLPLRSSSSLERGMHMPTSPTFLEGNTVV

[8] = AUC (0 to infinity) in overnight fasted CD Sprague-Dawley rat at 3 mg/kg, po by HPLC/MS/MS analysis; assay type: ADME, organism-based; design: dose 3 mg/kg, route oral, time infinity; details: plasma
Outline: (§3)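 Female Sprague-Dawley CD rats (9-10 wk, 201-225 g), fasted overnight and fed again 4 h post-dose. Given 3 mpk orally as a solution in EtOH/PEG400/water (5:45:50), n=4. Jugular-catheter blood drawn into heparin at 0.08-144 h (15 time points). Plasma assayed by HPLC/MS/MS; parameters from non-compartmental analysis.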

[9] = Antitumor activity against human MDA-MB-231T cells xenografted in athymic nude mouse assessed as tumor growth inhibition at 100 mg/kg, po qd for 14 days post implantation measured for 14 days; assay type: functional; details: 336 h, read-out: TGI
Outline: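 MDA-MB-231T cells grown in DMEM with 10% FBS. 1 x 10⁶ cells in ice-cold HBSS implanted into the mammary fat pad of female athymic nude (NCr) mice, 5-8 wk. Daily oral dosing at 10 mL/kg, solutions made fresh daily. Tumor weight measured twice weekly; TGI calculated against vehicle and staging-day weights; 2-tailed t-test, p<0.05.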

Cytochrome P450 2C9 = Cytochrome P450 2C9 (Homo sapiens, UniProt P11712); test: Inhibition of human CYP2C9 using tolbutamide as substrate by LC/MS/MS analysis; assay type: ADME
Chain of Cytochrome P450 2C9 (P11712 whole entry): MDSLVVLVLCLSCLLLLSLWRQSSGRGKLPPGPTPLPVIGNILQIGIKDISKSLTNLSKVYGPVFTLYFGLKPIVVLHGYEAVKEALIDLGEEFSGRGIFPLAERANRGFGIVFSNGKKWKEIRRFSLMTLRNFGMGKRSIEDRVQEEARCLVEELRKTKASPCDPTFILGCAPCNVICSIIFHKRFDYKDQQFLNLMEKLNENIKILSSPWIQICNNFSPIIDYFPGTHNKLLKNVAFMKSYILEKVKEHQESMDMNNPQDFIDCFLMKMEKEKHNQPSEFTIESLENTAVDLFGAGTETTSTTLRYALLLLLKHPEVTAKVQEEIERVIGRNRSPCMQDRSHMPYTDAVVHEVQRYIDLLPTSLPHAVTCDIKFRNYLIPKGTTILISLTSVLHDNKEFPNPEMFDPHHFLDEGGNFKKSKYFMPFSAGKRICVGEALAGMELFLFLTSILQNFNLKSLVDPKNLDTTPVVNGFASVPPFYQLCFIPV
Outline: (§4)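 Pooled human liver microsomes in 100 mM potassium phosphate, pH 7.4, at 37 °C with 1000 µM NADPH for 15 min. Microsomes 0.15 mg/mL for CYP2C9 and CYP2D6, 0.25 mg/mL for CYP3A4. Inhibitor tested at six concentrations (0.2–50 µM). Reactions quenched with acetonitrile; metabolite measured by LC/MS/MS; IC50 from 4-parameter sigmoidal fit.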

[10] = Drug uptake in nu/nu homozygous mouse plasma at 100 mg/kg, po as a suspension in 10% NMP/corn oil after 24 hrs by HPLC/MS/MS analysis; assay type: ADME, organism-based; design: dose 100 mg/kg, route oral
[11] = AUC (0 to infinity) in overnight fasted beagle dog at 3 mg/kg, po by HPLC/MS/MS analysis; assay type: ADME, organism-based, Canis lupus familiaris; design: time infinity, dose 3 mg/kg, route oral; details: plasma
Outline: (§5)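 Male beagle dogs fasted overnight and fed again 4 h post-dose; groups of 3. Study design covered 3 mpk IV and PO. Oral dose by gavage at 3 mpk in EtOH/PEG400/water (5:45:50). K-EDTA blood taken pre-dose and at 0.08-48 h. Plasma assayed by HPLC/MS/MS; non-compartmental PK parameters.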

[12] = Half life in overnight fasted beagle dog at 3 mg/kg, po by HPLC/MS/MS analysis; assay type: ADME, organism-based, Canis lupus familiaris; design: dose 3 mg/kg, route oral; details: in vivo; outline: as §5
[13] = Half life in overnight fasted CD Sprague-Dawley rat at 3 mg/kg, po by HPLC/MS/MS analysis; assay type: ADME, organism-based; design: dose 3 mg/kg, route oral; details: in vivo; outline: as §3
[14] = target: T1, Sphingosine 1-phosphate receptor 1; test: Antagonist activity at S1P1 receptor expressed in HEK293 cells assessed as inhibition of S1P-induced tango beta-arrestin recruitment preincubated for 30 mins prior S1P addition measured after 16 to 18 hrs by luciferase reporter gene assay; assay type: functional, cell-based
[15] = Oral bioavailability in overnight fasted cynomolgus monkey at 3 mg/kg by HPLC/MS/MS analysis; assay type: ADME, organism-based, Macaca fascicularis; details: in vivo; outline: as §2
[16] = Oral bioavailability in overnight fasted beagle dog at 3 mg/kg by HPLC/MS/MS analysis; assay type: ADME, organism-based, Canis lupus familiaris; details: in vivo; outline: as §5
[17] = Drug uptake in nu/nu homozygous mouse plasma at 100 mg/kg, po as a suspension in 10% NMP/corn oil after 4 hrs by HPLC/MS/MS analysis; assay type: ADME, organism-based; design: dose 100 mg/kg, route oral; outline: as §1
[18] = AUC (0 to infinity) in overnight fasted cynomolgus monkey at 3 mg/kg, po by HPLC/MS/MS analysis; assay type: ADME, organism-based, Macaca fascicularis; design: time infinity, dose 3 mg/kg, route oral; details: plasma; outline: as §2
[19] = Cmax in overnight fasted CD Sprague-Dawley rat at 3 mg/kg, po by HPLC/MS/MS analysis; assay type: ADME, organism-based; design: dose 3 mg/kg, route oral; details: in vivo; outline: as §3
[20] = Cmax in overnight fasted beagle dog at 3 mg/kg, po by HPLC/MS/MS analysis; assay type: ADME, organism-based, Canis lupus familiaris; design: dose 3 mg/kg, route oral; details: in vivo; outline: as §5
Cytochrome P450 2D6 = Cytochrome P450 2D6 (Homo sapiens, UniProt P10635); test: Inhibition of human CYP2D6 using bufuralol as substrate by LC/MS/MS analysis; assay type: ADME; outline: as §4
Chain of Cytochrome P450 2D6 (P10635 whole entry): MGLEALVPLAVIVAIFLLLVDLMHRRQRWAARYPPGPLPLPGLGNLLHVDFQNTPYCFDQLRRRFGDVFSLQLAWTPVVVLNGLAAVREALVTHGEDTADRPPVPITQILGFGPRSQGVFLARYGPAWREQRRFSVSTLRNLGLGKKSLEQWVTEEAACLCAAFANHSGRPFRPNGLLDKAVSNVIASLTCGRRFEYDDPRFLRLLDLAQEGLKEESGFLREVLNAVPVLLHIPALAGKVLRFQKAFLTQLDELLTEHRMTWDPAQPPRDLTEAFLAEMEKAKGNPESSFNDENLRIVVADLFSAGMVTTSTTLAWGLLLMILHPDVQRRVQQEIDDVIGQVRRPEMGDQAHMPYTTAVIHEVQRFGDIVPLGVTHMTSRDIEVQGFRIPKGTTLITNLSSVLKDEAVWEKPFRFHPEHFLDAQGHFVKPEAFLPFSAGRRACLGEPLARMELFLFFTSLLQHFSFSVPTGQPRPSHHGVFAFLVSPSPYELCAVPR

[21] = Half life in overnight fasted cynomolgus monkey at 3 mg/kg, po by HPLC/MS/MS analysis; assay type: ADME, organism-based, Macaca fascicularis; design: dose 3 mg/kg, route oral; details: in vivo; outline: as §2
Cytochrome P450 3A4 = Cytochrome P450 3A4 (Homo sapiens, UniProt P08684); test: Inhibition of human CYP3A4 using testosterone as substrate by LC/MS/MS analysis; assay type: ADME; outline: as §4
Chain of Cytochrome P450 3A4 (P08684 whole entry): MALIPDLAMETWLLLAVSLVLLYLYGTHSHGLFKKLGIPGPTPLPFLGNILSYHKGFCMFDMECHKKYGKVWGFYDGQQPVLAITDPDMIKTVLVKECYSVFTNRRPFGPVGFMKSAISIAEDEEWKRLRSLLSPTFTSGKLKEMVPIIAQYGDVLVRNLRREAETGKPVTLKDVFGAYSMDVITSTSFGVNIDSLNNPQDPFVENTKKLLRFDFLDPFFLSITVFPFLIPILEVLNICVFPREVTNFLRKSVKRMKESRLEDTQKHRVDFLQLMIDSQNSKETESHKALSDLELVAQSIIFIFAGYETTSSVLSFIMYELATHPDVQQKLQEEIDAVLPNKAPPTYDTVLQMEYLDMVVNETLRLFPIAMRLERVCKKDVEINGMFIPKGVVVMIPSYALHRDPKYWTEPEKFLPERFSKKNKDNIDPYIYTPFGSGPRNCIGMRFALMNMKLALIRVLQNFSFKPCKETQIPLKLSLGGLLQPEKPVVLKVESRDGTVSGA

- pIC50 [1]: 6.62
- concentration at 4 h [2]: 2.7 µM
- concentration at 1 h [3]: 18.7 µM
SMILES: O=C(Cc1c[nH]cn1)N[C@@H](COCc1ccccc1)c1nc2cc(Oc3ccc(F)cc3)ccc2[nH]1

- pIC50 [4]: < 5.00
- Cmax [5]: 1.5 µM
- bioavailability [6]: 76.4%
- pIC50 [7]: < 5.00
- AUC(0-inf) [8]: 108 µM·h
- pIC50 [1]: 8.24
- pIC50 (Cytochrome P450 2C9): 4.76
- concentration at 24 h [10]: 4.7 µM
- AUC(0-inf) [11]: 108 µM·h
- half-life [12]: 34 h
- half-life [13]: 22.5 h
- pIC50 [14]: 7.59
- bioavailability [15]: 45.7%
- bioavailability [16]: 99.9%
- concentration at 4 h [17]: 16.7 µM
- AUC(0-inf) [18]: 16.7 µM·h
- Cmax [19]: 3.2 µM
- Cmax [20]: 5.4 µM
- pIC50 (Cytochrome P450 2D6): 4.69
- half-life [21]: 6.4 h
- pIC50 (Cytochrome P450 3A4): < 4.70
SMILES: O=C(Nc1ccc(Oc2ccc(F)cc2)cc1)[C@@H]1C[C@@H](Cc2ccc(F)cc2)CN1C(=O)Cn1ccnn1
- inhibition in vivo at 100 mg/kg [9]: 43%
